# Laboratory results reported in ChEMBL document CHEMBL4765271, “Design, synthesis and biological evaluation of 2,3-dihydro-5,6-dimethoxy-1H-inden-1-one and piperazinium salt hybrid derivatives as hAChE and hBuChE enzyme inhibitors” (Eur J Med Chem, 2020).
# Active and inactive are the calls of the source. The rule behind the calls is not given here.
# Key:
# MCF7 = assay: Cytotoxicity against human MCF7 cells after 48 hrs by MTT assay; format: ADME, cell-based; conditions: MCF7, 48 h
# PC-12 [1] = assay: Cytoprotective activity against amyloid beta (1 to 42)-induced toxicity in rat PC-12 cells assessed as decrease in MDA level measured after 8 hrs by TBARS assay; format: functional, cell-based
# In short: (§1)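 Cells seeded in six-well plates, exposed to 5 μM Aβ(1-42) with or without compound (1 or 10 μM) for 8 h. They were collected and sonicated on ice, then lysed with SDS. TBA reagent added and heated at 95 °C for 45-60 min. MDA read by TBARS absorbance at 535 nm.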
# PC-12 [2] = assay: Cytoprotective activity against amyloid beta (1 to 42)-induced toxicity in rat PC-12 cells assessed as decrease in LDH level by spectrophotometric assay; format: functional, cell-based
# In short: (§2)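 PC12 cells exposed to 5 μM Aβ(1-42) in serum-free DMEM 24 h at 37 °C, then compound (1 or 10 μM) added for 24 h. LDH in culture medium measured as rate of NADH oxidation (pyruvate→lactate), read as absorbance decrease at 340 nm. Expressed as leakage into medium relative to total LDH.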
# PC-12 [3] = assay: Cytoprotective activity against amyloid beta (1 to 42)-induced toxicity in rat PC-12 cells assessed as decrease in LDH level at 10 uM by spectrophotometric assay relative to control; format: functional; set-up: scale not given: the % may be the effect or the level left; in short: as §2
# PC-12 [4] = assay: Antioxidant activity in amyloid beta (1 to 42)-induced oxidative stress in rat PC-12 cells assessed as reduction in ROS formation by measuring DCF fluorescence intensity at 10 uM measured after 24 hrs by DCFH-DA staining based fluorescence spectrophotometric assay (reference value: 51 +/- 11); format: functional
# Cholinesterase [5] = biological target: T1, Cholinesterase (Homo sapiens, UniProt P06276); assay: Non competitive inhibition of human plasma BuChE using varying levels of butyrylthiocholine iodide as substrate by Lineweaver-Burk plot analysis
# HFF = assay: Cytotoxicity against HFF cells assessed as reduction in cell viability incubated for 48 hrs by MTT assay; format: ADME, cell-based; conditions: Homo sapiens
# Homo sapiens = organism: Homo sapiens; assay: Selectivity ratio of IC50 for human erythrocyte AChE to IC50 for human plasma BuChE
# In short: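 Ellman assay used cholinesterases from human blood. Inhibitor at five concentrations was pre-incubated 5 min at 37 °C in phosphate buffer pH 8 with DTNB (3.5 mM stock) and acetylthiocholine iodide substrate (7 mM stock). The reaction was started with enzyme and read as absorbance increase at 412 nm. Each run was done twice. The ratio is derived from the AChE and BuChE IC50 values.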
# PC-12 [6] = assay: Antioxidant activity in amyloid beta (1 to 42)-induced oxidative stress in rat PC-12 cells assessed as reduction in ROS formation by measuring DCF fluorescence intensity at 1 uM measured after 24 hrs by DCFH-DA staining based fluorescence spectrophotometric assay (reference value: 51 +/- 11); format: functional
# PC-12 [7] = assay: Antioxidant activity in amyloid beta (1 to 42)-induced oxidative stress in rat PC-12 cells assessed as reduction in ROS formation measured after 24 hrs by DCFH-DA staining based fluorescence spectrophotometric assay; format: functional, cell-based
# In short: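 Intracellular ROS: PC12 cells given 5 μM Aβ(1-42) with or without compound (1 or 10 μM), then loaded with 10 μM DCFH-DA for 5 min at room temperature. DCF fluorescence read at ex 485/em 530 nm, with DAPI counterstain (ex 358/em 461) for microscopy.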
# PC-12 [8] = assay: Antioxidant activity in amyloid beta (1 to 42)-induced oxidative stress in rat PC-12 cells assessed as reduction in ROS formation by measuring apoptotic index at 10 uM measured after 24 hrs by DAPI staining based TUNEL assay (reference value: 60 +/- 10); format: functional
# PC-12 [9] = assay: Antiinflammatory activity in amyloid beta (1 to 42)-induced cytokine production in rat PC-12 cells assessed as decrease in IL-1beta mRNA level by SYBR green dye based RT-PCR analysis; format: functional, cell-based
# In short: (§3)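 PC12 cells (7-day cultures, DMEM with 7% FBS, 7% horse serum) exposed to 5 μM Aβ(1-42) in serum-free DMEM for 24 h at 37 °C, 5% CO2, then compound at 1 or 10 μM for 24 h. Total RNA isolated, reverse transcribed, and IL-1β and TNF-α mRNA quantified by SYBR Green real-time PCR; 2^-ΔΔCT method relative to β-actin.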
# SH-SY5Y = assay: Cytotoxicity against human SH-SY5Y cells measured after 48 hrs by MTT assay; format: ADME, cell-based
# Cholinesterase [10] = biological target: T1, Cholinesterase; assay: Inhibition of human plasma BuChE using butyrylthiocholine as substrate measured after 5 mins by Ellman's method
# Acetylcholinesterase [11] = biological target: T2, Acetylcholinesterase (Homo sapiens, UniProt P22303); assay: Mixed type inhibition of human erythrocyte AChE using varying levels of acetylthiocholine iodide as substrate by Lineweaver-Burk plot analysis
# PC-12 [12] = assay: Antioxidant activity in amyloid beta (1 to 42)-induced oxidative stress in rat PC-12 cells assessed as reduction in ROS formation measured after 24 hrs by DAPI staining based TUNEL assay; format: functional, cell-based
# In short: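 Aβ(1-42) (5 μM) treated PC12 cells, with compound at 1 or 10 μM, fixed in 4% paraformaldehyde (1 h), blocked with […], then permeabilized with 0.1% Triton X-100/0.1% sodium citrate on ice. TUNEL reaction 60 min at 37 °C, DAPI nuclear counterstain, imaged by fluorescence/confocal microscopy.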
# PC-12 [13] = assay: Antioxidant activity in amyloid beta (1 to 42)-induced oxidative stress in rat PC-12 cells assessed as reduction in ROS formation by measuring apoptotic index at 1 uM measured after 24 hrs by DAPI staining based TUNEL assay (reference value: 60 +/- 10); format: functional
# Acetylcholinesterase [14] = biological target: T2, Acetylcholinesterase; assay: Inhibition of human erythrocyte AChE using acetylthiocholine as substrate measured after 5 mins by Ellman's method
# PC-12 [15] = assay: Antiinflammatory activity in amyloid beta (1 to 42)-induced cytokine production in rat PC-12 cells assessed as decrease in TNFalpha mRNA level by SYBR green dye based RT-PCR analysis; format: functional, cell-based; in short: as §3
# PC-12 [16] = assay: Cytoprotective activity against amyloid beta (1 to 42)-induced toxicity in rat PC-12 cells assessed as decrease in LDH level at 1 uM by spectrophotometric assay relative to control; format: functional; set-up: scale not given: the % may be the effect or the level left; in short: as §2
# PC-12 [17] = assay: Protection against amyloid beta (1 to 42)-induced toxicity in rat PC-12 cells assessed as increase in cell viability measured after 24 hrs by transmission electron microscopy; format: functional, cell-based
# In short: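 PC12 cells incubated with 5 μM Aβ(1-42), with or without compound at 1 or 10 μM, at 37 °C for 24 h. Cell morphology and viability were compared by transmission electron microscopy.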
# PC-12 [18] = assay: Cytoprotective activity against amyloid beta (1 to 42)-induced toxicity in rat PC-12 cells assessed as decrease in MDA level at 1 to 10 uM measured after 8 hrs by TBARS assay relative to control; format: functional; set-up: scale not given: the % may be the effect or the level left; conditions: dose 1-10 µM; in short: as §1
# PC-12 [19] = assay: Antioxidant activity in amyloid beta (1 to 42)-induced oxidative stress in rat PC-12 cells assessed as increase in TAC level at 1 to 10 uM in presence of ABTS by spectrophotometric assay; format: functional, cell-based; conditions: dose 1-10 µM
# In short: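 Total antioxidant capacity measured with the ABTS/myoglobin method: 10 mM PBS pH 7.2, myoglobin, ABTS (300 μM final) and diluted sample or Trolox held 3 min at 25 °C. The reaction was started and absorbance read at 450 nm for 5 min at 25 °C. Cells were treated with 5 μM Aβ(1-42) with or without compound.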
# Cholinesterase [20] = biological target: T1, Cholinesterase; assay: Inhibition of human plasma BuChE at 100 uM using butyrylthiocholine as substrate measured after 5 mins by Ellman's method relative to control
# In short: (§4)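 Ellman spectrophotometric assay using cholinesterases from human blood. The 1 ml medium held pH 8 phosphate buffer, DTNB (3.5 mM stock), thiocholine substrate (7 mM stock) and inhibitor. It was preincubated 5 min at 37 °C, then started by adding enzyme. Absorbance increase was read at 412 nm over 5 min intervals against control cuvettes. Each experiment was run twice.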
# Acetylcholinesterase [21] = biological target: T2, Acetylcholinesterase; assay: Inhibition of human erythrocyte AChE at 100 uM using acetylthiocholine as substrate measured after 5 mins by Ellman's method relative to control; in short: as §4
# Acetylcholinesterase [22] = biological target: T2, Acetylcholinesterase; assay: Non competitive inhibition of human erythrocyte AChE using varying levels of acetylthiocholine iodide as substrate by Lineweaver-Burk plot analysis
# Acetylcholinesterase [23] = biological target: T2, Acetylcholinesterase
# T1 sequence (P06276 whole entry): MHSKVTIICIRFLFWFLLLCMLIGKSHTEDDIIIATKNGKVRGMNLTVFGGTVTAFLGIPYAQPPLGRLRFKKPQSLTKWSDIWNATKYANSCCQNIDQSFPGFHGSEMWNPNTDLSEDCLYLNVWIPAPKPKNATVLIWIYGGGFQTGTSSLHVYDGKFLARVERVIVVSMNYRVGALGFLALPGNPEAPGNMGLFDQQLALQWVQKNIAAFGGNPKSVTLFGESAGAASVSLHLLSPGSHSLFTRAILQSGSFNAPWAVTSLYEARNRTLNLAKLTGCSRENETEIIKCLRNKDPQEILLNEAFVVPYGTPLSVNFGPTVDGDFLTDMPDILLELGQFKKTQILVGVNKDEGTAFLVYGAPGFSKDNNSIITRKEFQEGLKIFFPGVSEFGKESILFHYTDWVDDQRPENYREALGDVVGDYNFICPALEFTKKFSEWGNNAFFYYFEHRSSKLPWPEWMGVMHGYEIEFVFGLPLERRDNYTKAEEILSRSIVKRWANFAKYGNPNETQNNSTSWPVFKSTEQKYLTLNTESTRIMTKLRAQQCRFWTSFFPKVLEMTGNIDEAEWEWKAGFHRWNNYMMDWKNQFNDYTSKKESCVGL
# T2 sequence (P22303 whole entry): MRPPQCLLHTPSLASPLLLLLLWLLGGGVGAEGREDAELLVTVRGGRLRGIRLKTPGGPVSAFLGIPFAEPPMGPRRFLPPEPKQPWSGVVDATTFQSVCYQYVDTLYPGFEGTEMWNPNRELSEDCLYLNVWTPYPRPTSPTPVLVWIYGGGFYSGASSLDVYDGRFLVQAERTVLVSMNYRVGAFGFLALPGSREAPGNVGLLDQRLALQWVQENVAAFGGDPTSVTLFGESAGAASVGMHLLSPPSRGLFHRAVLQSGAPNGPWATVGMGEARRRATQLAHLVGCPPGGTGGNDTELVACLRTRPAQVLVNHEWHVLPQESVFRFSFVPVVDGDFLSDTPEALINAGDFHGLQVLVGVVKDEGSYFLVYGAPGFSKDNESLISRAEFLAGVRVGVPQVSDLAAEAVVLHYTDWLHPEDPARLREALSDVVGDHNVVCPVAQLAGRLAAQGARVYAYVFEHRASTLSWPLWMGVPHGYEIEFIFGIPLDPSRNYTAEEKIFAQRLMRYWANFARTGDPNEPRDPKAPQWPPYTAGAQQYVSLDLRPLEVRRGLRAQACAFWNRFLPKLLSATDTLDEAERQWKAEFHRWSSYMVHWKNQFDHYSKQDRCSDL
compound,measurement,setting,value
COc1cc2c(cc1OC)C(=O)/C(=C/c1ccc(N3CC[N+](C)(Cc4cccc(Cl)c4)CC3)cc1)C2.[Br-],IC50,MCF7,1520 nM
same,Activity,PC-12 [1],Dose-dependent effect
same,Activity,PC-12 [2],Dose-dependent effect
same,Activity,PC-12 [3],27.5%
same,Flu intensity,PC-12 [4],38
same,Ki,Cholinesterase [5],500 nM
same,IC50,HFF,1980 nM
same,Ratio IC50,Homo sapiens,0.74
same,Flu intensity,PC-12 [6],51
same,Activity,PC-12 [7],Dose-dependent effect
same,Activity_index,PC-12 [8],35
same,Activity,PC-12 [9],Dose-dependent effect
same,IC50,SH-SY5Y,1230 nM
same,IC50,Cholinesterase [10],430 nM
same,Ki,Acetylcholinesterase [11],1000 nM
same,Kinact,Acetylcholinesterase [11],0.5 µM
same,Activity,PC-12 [12],Dose-dependent effect
same,Activity_index,PC-12 [13],50
same,IC50,Acetylcholinesterase [14],320 nM
same,Activity,PC-12 [15],Dose-dependent effect
same,Activity,PC-12 [16],16.6%
same,Activity,PC-12 [17],Dose-dependent effect
same,Activity,PC-12 [18],40.4%
same,Activity,PC-12 [19],Active
COc1cc2c(cc1OC)C(=O)/C(=C/c1ccc(N3CC[N+](C)(Cc4ccccn4)CC3)cc1)C2,Ratio IC50,Homo sapiens,0.12
same,IC50,Cholinesterase [10],3240 nM
same,IC50,Acetylcholinesterase [14],380 nM
C=CC[N+]1(C)CCN(c2ccc(/C=C3\Cc4cc(OC)c(OC)cc4C3=O)cc2)CC1,Ratio IC50,Homo sapiens,0.02
same,IC50,Cholinesterase [10],25200 nM
same,IC50,Acetylcholinesterase [14],430 nM
COc1cc2c(cc1OC)C(=O)/C(=C/c1ccc(OCCBr)cc1)C2,inhibition,Cholinesterase [20],5.16%
same,inhibition,Acetylcholinesterase [21],6.16%
COc1cc2c(cc1OC)C(=O)/C(=C/c1ccc(N3CC[N+](C)(CCO)CC3)cc1)C2,Ratio IC50,Homo sapiens,0.17
same,IC50,Cholinesterase [10],6480 nM
same,IC50,Acetylcholinesterase [14],1100 nM
COc1cc2c(cc1OC)C(=O)/C(=C/c1ccc(N3CC[N+](C)(Cc4ccccc4Br)CC3)cc1)C2,Ratio IC50,Homo sapiens,0.38
same,IC50,Cholinesterase [10],1400 nM
same,IC50,Acetylcholinesterase [14],540 nM
COc1cc2c(cc1OC)C(=O)/C(=C/c1ccc(N3CC[N+](C)(Cc4ccccc4Cl)CC3)cc1)C2,Ratio IC50,Homo sapiens,0.22
same,IC50,Cholinesterase [10],2160 nM
same,IC50,Acetylcholinesterase [14],480 nM
CCCCC[N+]1(C)CCN(c2ccc(/C=C3\Cc4cc(OC)c(OC)cc4C3=O)cc2)CC1,Ratio IC50,Homo sapiens,0.17
same,IC50,Cholinesterase [10],3240 nM
same,IC50,Acetylcholinesterase [14],540 nM
COc1cc2c(cc1OC)C(=O)/C(=C/c1ccc(N3CC[N+](C)(Cc4ccc(Br)cc4)CC3)cc1)C2,Ratio IC50,Homo sapiens,0.55
same,IC50,Cholinesterase [10],4600 nM
same,IC50,Acetylcholinesterase [14],2550 nM
COc1cc2c(cc1OC)C(=O)/C(=C/c1ccc(N3CCN(C)CC3)cc1)C2,inhibition,Cholinesterase [20],23.9%
same,IC50,Acetylcholinesterase [14],320 nM
COc1cc2c(cc1OC)C(=O)/C(=C/c1ccc(N3CC[N+](C)(Cc4cccc(Br)c4)CC3)cc1)C2,Ratio IC50,Homo sapiens,3.06
same,IC50,Cholinesterase [10],650 nM
same,IC50,Acetylcholinesterase [14],1990 nM
CCC[N+]1(C)CCN(c2ccc(/C=C3\Cc4cc(OC)c(OC)cc4C3=O)cc2)CC1,Ratio IC50,Homo sapiens,0.11
same,IC50,Cholinesterase [10],20200 nM
same,IC50,Acetylcholinesterase [14],2150 nM
COc1cc2c(cc1OC)C(=O)/C(=C/c1ccc(OCCCCBr)cc1)C2,inhibition,Cholinesterase [20],0%
same,inhibition,Acetylcholinesterase [21],27.8%
CCCCCC[N+]1(C)CCN(c2ccc(/C=C3\Cc4cc(OC)c(OC)cc4C3=O)cc2)CC1,Ratio IC50,Homo sapiens,1.18
same,IC50,Cholinesterase [10],3600 nM
same,IC50,Acetylcholinesterase [14],4250 nM
CCCC[N+]1(C)CCN(c2ccc(/C=C3\Cc4cc(OC)c(OC)cc4C3=O)cc2)CC1,Ratio IC50,Homo sapiens,0.02
same,IC50,Cholinesterase [10],21600 nM
same,IC50,Acetylcholinesterase [14],540 nM
COc1cc2c(cc1OC)C(=O)/C(=C/c1ccc(N3CC[N+](C)(Cc4ccccc4)CC3)cc1)C2,IC50,MCF7,1200 nM
same,Ki,Cholinesterase [5],400 nM
same,IC50,HFF,2400 nM
same,Ratio IC50,Homo sapiens,0.86
same,Ki,Acetylcholinesterase [22],500 nM
same,IC50,SH-SY5Y,1280 nM
same,IC50,Cholinesterase [10],430 nM
same,Kinact,Acetylcholinesterase [23],0.5 µM
same,IC50,Acetylcholinesterase [14],370 nM
